PMC3032767 (Journal of cellular physiology, 2008)
Like-named read-outs stand apart in the source and are kept apart here.

How the values were obtained:
VEGFR1 = VEGFR1 (Homo sapiens, UniProt P17948); test: Kinase inhibition assay; type: biochemical
In short: (§1)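 Kinase activity was measured by commercial services. IC50 is the mean of 3 independent experiments.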

VEGFR2 = VEGFR2 (Homo sapiens, UniProt P35968); test: Kinase inhibition assay; type: biochemical
In short: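 Kinase inhibition was run by commercial services, with the test compound supplied as a DMSO stock. IC50 is the mean from 3 independent experiments.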

FGFR1 = FGFR1 (Homo sapiens, UniProt P11362); test: Kinase inhibition assay; type: biochemical
FGFR1, sequence (P11362 22-822, species assumed): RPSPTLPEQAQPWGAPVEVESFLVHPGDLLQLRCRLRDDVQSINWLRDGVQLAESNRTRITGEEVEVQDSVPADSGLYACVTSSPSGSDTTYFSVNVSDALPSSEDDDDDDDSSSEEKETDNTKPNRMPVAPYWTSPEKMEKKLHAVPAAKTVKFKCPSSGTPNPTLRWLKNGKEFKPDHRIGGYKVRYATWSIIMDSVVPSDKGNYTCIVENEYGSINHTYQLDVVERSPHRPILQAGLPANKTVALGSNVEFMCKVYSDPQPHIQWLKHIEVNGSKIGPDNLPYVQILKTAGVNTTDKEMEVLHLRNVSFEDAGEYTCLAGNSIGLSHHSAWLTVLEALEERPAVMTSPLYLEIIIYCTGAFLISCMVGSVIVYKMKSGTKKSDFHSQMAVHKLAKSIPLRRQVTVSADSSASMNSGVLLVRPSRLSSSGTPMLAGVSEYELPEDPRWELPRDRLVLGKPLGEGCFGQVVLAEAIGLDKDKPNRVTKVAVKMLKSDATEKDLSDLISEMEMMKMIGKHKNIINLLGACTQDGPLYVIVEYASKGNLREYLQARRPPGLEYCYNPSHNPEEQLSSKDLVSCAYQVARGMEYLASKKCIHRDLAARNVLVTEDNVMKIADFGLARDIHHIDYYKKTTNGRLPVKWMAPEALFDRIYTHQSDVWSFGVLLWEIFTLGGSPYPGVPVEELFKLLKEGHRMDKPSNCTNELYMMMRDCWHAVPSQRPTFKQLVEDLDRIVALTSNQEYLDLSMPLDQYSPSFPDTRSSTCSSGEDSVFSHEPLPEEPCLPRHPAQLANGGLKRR
In short: as §1

FGFR2 = FGFR2 (Homo sapiens, UniProt P21802); test: Kinase inhibition assay; type: biochemical
In short: as §1

PDGFRβ = PDGFRβ (Homo sapiens, UniProt P09619); test: Kinase inhibition assay; type: biochemical
In short: as §1

Fgr = Fgr (Homo sapiens, UniProt P09769); test: Kinase inhibition assay; type: biochemical
In short: as §1

Fyn = Fyn (Homo sapiens, UniProt P06241); test: Kinase inhibition assay; type: biochemical
Fyn, sequence (P06241 whole entry, species assumed): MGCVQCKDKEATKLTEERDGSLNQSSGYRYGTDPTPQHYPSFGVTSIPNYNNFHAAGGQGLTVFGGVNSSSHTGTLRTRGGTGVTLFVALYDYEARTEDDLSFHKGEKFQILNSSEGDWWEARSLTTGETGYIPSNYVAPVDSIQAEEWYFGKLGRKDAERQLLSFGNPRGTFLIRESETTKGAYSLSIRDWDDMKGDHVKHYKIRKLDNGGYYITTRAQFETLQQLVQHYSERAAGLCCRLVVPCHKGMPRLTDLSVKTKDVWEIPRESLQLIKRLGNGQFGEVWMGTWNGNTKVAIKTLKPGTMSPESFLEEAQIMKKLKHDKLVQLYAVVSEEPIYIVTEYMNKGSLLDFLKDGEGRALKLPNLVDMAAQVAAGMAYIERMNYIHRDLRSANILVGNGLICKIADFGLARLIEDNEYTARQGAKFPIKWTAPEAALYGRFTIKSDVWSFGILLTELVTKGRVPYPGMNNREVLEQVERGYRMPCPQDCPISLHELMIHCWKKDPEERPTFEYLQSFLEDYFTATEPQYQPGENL
In short: as §1

Hck = Hck (Homo sapiens, UniProt P08631); test: Kinase inhibition assay; type: biochemical
In short: as §1

Lck = Lck (Homo sapiens, UniProt P06239); test: Kinase inhibition assay; type: biochemical
Lyn = Lyn (Homo sapiens, UniProt P07948); test: Kinase inhibition assay; type: biochemical
Lyn, sequence (P07948 whole entry, species assumed): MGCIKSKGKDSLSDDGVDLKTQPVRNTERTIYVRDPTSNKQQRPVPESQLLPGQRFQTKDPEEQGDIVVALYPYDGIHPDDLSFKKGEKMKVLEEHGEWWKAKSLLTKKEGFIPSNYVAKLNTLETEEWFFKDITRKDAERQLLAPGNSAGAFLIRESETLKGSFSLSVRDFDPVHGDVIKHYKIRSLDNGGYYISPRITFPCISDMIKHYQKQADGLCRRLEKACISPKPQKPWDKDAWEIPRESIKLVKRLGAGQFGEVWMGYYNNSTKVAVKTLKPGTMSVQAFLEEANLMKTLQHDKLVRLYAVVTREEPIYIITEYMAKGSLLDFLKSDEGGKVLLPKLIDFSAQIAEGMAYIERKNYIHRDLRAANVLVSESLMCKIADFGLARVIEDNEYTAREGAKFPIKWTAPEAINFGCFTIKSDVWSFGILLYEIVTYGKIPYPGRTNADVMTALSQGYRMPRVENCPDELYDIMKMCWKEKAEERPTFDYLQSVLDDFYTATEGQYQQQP
In short: as §1

Src = Src (Homo sapiens, UniProt P12931); test: Kinase inhibition assay; type: biochemical
Yes = Yes (Homo sapiens, UniProt P07947); test: Kinase inhibition assay; type: biochemical
Yes, sequence (P07947 whole entry, species assumed): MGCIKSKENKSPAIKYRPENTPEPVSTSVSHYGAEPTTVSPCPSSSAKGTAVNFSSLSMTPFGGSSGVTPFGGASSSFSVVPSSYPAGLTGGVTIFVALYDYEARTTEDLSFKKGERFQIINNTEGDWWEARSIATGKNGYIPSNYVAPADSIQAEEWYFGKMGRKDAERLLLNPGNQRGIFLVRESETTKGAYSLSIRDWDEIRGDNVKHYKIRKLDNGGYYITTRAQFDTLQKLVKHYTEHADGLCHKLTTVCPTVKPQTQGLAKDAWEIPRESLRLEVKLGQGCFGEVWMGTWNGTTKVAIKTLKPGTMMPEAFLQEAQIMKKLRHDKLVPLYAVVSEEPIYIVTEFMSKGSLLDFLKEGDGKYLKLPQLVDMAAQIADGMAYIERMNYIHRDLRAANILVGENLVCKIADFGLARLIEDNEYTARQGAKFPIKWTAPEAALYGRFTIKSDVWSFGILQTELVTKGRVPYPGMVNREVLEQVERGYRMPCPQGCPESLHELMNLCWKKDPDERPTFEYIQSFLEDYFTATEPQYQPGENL
In short: as §1

[1] = tested on: human retinal microvascular EC; test: Endothelial cell proliferation assay; type: cell-based; settings: 48 hr; 10% FBS, 50 ng/mL rhVEGF; mean ± SEM, N= 3
In short: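 Human retinal microvascular EC were grown 48 hr with test compound (2 nM–5 µM) or DMSO vehicle in medium containing 10% FBS, 50 µg/mL heparin and 50 ng/mL rhVEGF. Cell number was read by XTT assay.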

[2] = tested on: VEGF-induced phosphorylation of extracellular signal-regulated kinase (ERK); test: Western blot of VEGF-induced signaling in microvascular EC; type: cell-based, human; settings: 1 µM for 1 hr, then rhVEGF 50 ng/ml 10 min
In short: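 Endothelial cells were held overnight in serum- and growth factor-free medium before test compound exposure. After 10 min rhVEGF, cells were lysed and blotted for phosphorylated Erk1/2, with total STAT3 as loading control. Comparison groups were no-VEGF and VEGF-only cultures.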

[3] = tested on: laser-induced choroidal neovascularization (CNV); test: Mouse model of laser-induced CNV; type: in vivo, C57BL/6 mice; settings: 14 days
[4] = Ocular tissue levels after i.p. dosing in mice; type: in vivo, C57BL/6 mice; settings: C57BL/6, mouse, ip, 5 mg/kg
In short: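 C57BL/6 mice (15–20 g) got 5 mg/kg test compound i.p. twice daily for 4 days, then a single dose on Day 5. Eyes were taken 5 hr later, dissected into retina and sclera/choroid eye cups, and pooled (N=2–4). Tissue was homogenized in RIPA, extracted with acetonitrile containing internal standards and quantified by LC/MS/MS against standards made in naive tissue.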

[5] = Pharmacokinetics after topical dosing in mice; type: in vivo, C57BL/6 mice; settings: for Plasma concentration (below level of detection): mouse, topical 1% TG100801, all time points, analyte = labelled compound
[6] = Oral and intravenous administration, systemic exposure; type: in vivo; settings: data not shown; for Oral bioavailability: oral administration
[7] = Body weight and tolerability in the mouse CNV study; type: in vivo; settings: 14 days
[8] = Ocular safety assessment in rabbits; type: in vivo, Dutch Belted rabbits; settings: rabbit, 1% topical four times per day for 28 days
In short: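 Dutch Belted rabbits (1.7–2.2 kg) had baseline gross and slit lamp exams. Each eye then received 40 µL of 1% test prodrug or vehicle topically four times daily for 28 days. Gross exams were done daily and slit lamp exams weekly. On Day 29, final exams and ERGs were done, then eyes were taken for histopathology.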

[9] = Ocular distribution of 14C-TG100801; type: in vivo, Dutch-Belted rabbit; settings: rabbit, 30 min after single 40 µL topical 1% TG100801 containing 14C-TG100801, left eye; liquid scintillation counter
In short: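 A single male Dutch-Belted rabbit (2.1 kg) received 25 µCi of 14C label in the dose. The label sits on a position kept after prodrug conversion, so counts cover prodrug plus active drug. About 30 mL blood was taken 30 min post-instillation. Blood and plasma were counted directly by liquid scintillation.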

[10] = tested on: retinal edema after retinal vein thrombosis; type: in vivo, Long Evans rats
In short: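 Long Evans rats (250–275 g) got i.v. Rose Bengal (20 mg/kg), then laser thrombosis of one vein in the right eye. Both eyes received 10 µL test prodrug (0.3–1%) or vehicle, 5 doses over 3 days. Edema Index = (right AUC − left AUC)/left AUC. Scoring was blinded, n=9–11.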

[11] = tested on: retinal edema after retinal vein thrombosis; test: Rat model of retinal vein occlusion, retinal thickness by OCT; type: in vivo, Long Evans rats; settings: topical 1% TG100801
In short: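 The same Rose Bengal/laser vein-occlusion protocol and 5-dose topical schedule were used, with 1% test prodrug or vehicle; naive eyes served as comparators. Under ketamine/xylazine, vertical OCT scans covered 5 mm from the optic disc edge. Thickness was calculated at 6 evenly spaced points, and retinal area was derived. Assessment was blinded, n=17–21.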

kinase = test: Anti-kinase activity of the prodrug; type: biochemical; settings: data not shown
[12] = tested on: retinal and choroidal neovascularization; settings: topical administration to the eye; ref Takahashi et al., 2003; cited from earlier work
[13] = tested on: subfoveal choroidal neovascularization (CNV) due to AMD; settings: intraocular injections every 6 weeks; ref Gragoudas et al., 2004; cited from earlier work

VEGFR1, sequence (P17948 27-1338, species assumed): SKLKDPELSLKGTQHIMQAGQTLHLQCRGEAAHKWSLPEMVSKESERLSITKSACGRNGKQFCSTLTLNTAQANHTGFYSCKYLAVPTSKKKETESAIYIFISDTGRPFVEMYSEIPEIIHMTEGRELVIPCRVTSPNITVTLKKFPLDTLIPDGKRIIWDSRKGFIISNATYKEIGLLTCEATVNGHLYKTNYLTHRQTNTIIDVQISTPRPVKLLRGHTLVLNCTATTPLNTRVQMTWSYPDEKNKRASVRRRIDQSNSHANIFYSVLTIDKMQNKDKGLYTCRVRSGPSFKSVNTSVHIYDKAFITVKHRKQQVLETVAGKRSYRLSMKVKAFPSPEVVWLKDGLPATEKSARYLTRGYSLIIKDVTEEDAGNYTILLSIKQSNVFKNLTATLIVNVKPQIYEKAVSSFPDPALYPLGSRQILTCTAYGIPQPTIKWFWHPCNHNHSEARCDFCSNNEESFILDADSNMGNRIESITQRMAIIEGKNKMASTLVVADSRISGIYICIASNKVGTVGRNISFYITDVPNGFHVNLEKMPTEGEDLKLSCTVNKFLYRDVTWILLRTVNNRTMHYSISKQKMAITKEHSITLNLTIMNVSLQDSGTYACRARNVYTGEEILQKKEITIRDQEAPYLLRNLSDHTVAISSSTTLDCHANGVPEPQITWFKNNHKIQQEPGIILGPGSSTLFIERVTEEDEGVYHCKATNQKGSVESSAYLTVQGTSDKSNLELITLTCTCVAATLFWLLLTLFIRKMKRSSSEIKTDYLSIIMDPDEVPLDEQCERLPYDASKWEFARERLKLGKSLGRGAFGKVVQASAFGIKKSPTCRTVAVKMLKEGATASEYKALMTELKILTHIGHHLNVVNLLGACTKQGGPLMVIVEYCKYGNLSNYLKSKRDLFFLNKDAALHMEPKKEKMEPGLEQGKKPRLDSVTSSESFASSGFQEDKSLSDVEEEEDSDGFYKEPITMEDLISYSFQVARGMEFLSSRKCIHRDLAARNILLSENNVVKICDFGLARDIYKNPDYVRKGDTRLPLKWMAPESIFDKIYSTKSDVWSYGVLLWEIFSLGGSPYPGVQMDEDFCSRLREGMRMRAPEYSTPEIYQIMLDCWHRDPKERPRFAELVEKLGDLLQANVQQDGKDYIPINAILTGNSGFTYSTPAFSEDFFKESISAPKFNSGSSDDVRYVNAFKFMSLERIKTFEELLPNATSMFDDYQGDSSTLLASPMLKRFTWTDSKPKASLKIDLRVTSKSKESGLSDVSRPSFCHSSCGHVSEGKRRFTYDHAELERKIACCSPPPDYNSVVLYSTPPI
VEGFR2, sequence (P35968 20-1356, species assumed): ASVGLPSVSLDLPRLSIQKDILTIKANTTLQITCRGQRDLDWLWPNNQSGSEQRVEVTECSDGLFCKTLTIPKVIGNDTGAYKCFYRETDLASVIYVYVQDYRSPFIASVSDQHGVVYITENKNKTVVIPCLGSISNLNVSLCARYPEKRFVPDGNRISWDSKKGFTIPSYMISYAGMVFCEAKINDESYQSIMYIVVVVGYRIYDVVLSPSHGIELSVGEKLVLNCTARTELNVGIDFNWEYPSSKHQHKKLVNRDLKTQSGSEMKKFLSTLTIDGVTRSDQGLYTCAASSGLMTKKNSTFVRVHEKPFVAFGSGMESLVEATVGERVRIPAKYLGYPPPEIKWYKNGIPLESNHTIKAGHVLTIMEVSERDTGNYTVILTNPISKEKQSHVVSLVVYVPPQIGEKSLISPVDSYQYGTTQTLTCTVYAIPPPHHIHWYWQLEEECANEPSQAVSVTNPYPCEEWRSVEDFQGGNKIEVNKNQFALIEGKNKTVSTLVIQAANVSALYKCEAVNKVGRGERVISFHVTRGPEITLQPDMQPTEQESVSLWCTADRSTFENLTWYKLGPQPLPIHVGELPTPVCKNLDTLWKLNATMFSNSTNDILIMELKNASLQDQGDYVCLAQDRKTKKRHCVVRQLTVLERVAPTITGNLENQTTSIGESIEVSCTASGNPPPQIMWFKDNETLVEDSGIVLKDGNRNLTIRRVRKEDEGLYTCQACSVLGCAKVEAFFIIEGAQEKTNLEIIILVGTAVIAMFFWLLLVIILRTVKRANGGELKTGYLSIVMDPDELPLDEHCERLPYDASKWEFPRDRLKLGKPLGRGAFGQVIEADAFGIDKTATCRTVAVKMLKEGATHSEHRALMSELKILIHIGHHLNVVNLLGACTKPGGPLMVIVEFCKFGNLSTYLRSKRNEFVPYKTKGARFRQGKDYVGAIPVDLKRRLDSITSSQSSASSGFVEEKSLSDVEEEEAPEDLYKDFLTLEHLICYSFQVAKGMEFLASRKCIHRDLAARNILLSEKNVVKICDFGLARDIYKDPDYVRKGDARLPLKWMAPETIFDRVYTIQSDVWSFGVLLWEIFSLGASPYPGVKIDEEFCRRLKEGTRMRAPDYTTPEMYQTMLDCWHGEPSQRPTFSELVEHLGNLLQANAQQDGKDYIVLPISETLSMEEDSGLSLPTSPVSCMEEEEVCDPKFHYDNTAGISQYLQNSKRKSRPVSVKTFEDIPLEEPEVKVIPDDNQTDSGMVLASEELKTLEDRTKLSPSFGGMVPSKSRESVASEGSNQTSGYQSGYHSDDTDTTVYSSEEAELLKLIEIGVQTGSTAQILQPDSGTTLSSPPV

In the case of `Cc1cc(-c2cc(O)ccc2Cl)cc2nnc(Nc3ccc(OCCN4CCCC4)cc3)nc12` [TG100572, 4-chloro-3-(5-methyl-3-{[4-(2-pyrrolidin-1-ylethoxy)phenyl]amino}-1,2,4-benzotriazin-7-yl)phenol], the IC50 (VEGFR1) is reported as 2 nM, the IC50 (VEGFR2) is reported as 7 nM and the IC50 (FGFR1) is reported as 2 nM. The IC50 (FGFR2) was 16 nM, the IC50 (PDGFRβ) was 13 nM and the IC50 (Fgr) was 5 nM. The IC50 (Fyn) was 0.5 nM, the IC50 (Hck) was 6 nM and the IC50 (Lck) was 0.1 nM. The IC50 (Lyn) was 0.4 nM, the IC50 (Src) was 1 nM and the IC50 (Yes) was 0.2 nM. The “ED50, inhibition of vascular endothelial cell proliferation” value [1] was 610 ± 71 nM, the “VEGF-induced phosphorylation of ERK” value [2] was “blocked VEGF-induced phosphorylation of extracellular signal-regulated kinase (ERK)” and the “Reduction of CNV area compared to vehicle” value ([3]; TG100572 5 mg/kg i.p. daily, P< 0.001) was 40%. The concentration at 5 h ([4]; choroid/sclera) was 9000 nM, the concentration at 5 h ([4]; retina) was 818 nM and the AUC(0-t) ([5]; C57BL/6, mouse, posterior eyecup (sclera/choroid/retina), topical or ocular, 1 %) was 6.8 µM·h. The Tmax ([5]; C57BL/6, mouse, sclera/choroid, topical or ocular, 1 %) was 1 h, the “Plasma concentration (below level of detection)” value [5] was < 2 nM and the “Clearance after intravenous administration” value [6] was “rapidly cleared”. The Oral bioavailability [6] was “oral administration does not result in detectable levels in the circulation” and the “Body weight loss over the study” value ([7]; TG100572 5 mg/kg i.p. daily, vehicle gained 1%, P= 0.006) was 11%.

With `Cc1cc(-c2cc(OC(=O)c3ccccc3)ccc2Cl)cc2nnc(Nc3ccc(OCCN4CCCC4)cc3)nc12` [TG100801, 4-chloro-3-(5-methyl-3-{[4-(2-pyrrolidin-1-ylethoxy)phenyl]amino}-1,2,4-benzotriazin-7-yl)phenyl benzoate] the “Reduction of CNV area relative to vehicle” value ([3]; topical 1% TG100801 twice a day, P= 0.036) was 58%, the “Plasma concentration (below level of detection)” value [5] was < 2 nM and the “Daily gross exams and weekly slit lamp exams” value [8] was “did not detect ocular changes beyond baseline responses”. The “Electroretinograms (ERG) pre- and post-study” value [8] was “no meaningful changes”, the “Ocular histopathology at study end” value [8] was “normal ocular histology” and the “Ocular tolerability, overall judgement” value [8] was “well-tolerated”. The “Body weight during the study” value ([8]; data not shown) was “did not lose weight”, the “Radioactivity in plasma samples” value [9] was “absence of detectable radioactivity” and the “Reduction in edema (Edema Index, fluorescein leakage) vs vehicle” value ([10]; topical 0.3% TG100801, 5 applications over 3 days, P= 0.002) was 47%. The “Reduction in edema (Edema Index, fluorescein leakage) vs vehicle” value ([10]; topical 1% TG100801, 5 applications over 3 days, P = 0.039) was 32%, the “Average retinal area in the region encompassed by the OCT scans” value ([11]; thrombosed eyes, naive 203 ± 2, vehicle 327 ± 23) was 257 ± 13 µm^2 and the “Reduction of retinal thickness vs vehicle at points along 5 mm OCT scans” value ([11]; 5 out of 6 points, P< 0.05) was 15–26%. For the same molecule, the “Reduction of average retinal area vs vehicle-treated group” value ([11]; P= 0.013) was 21%, the Anti-kinase activity (kinase) was “does not display meaningful anti-kinase activity” and the “Clearance after intravenous administration” value [6] was “rapidly cleared”. The Oral bioavailability [6] was “oral administration does not result in detectable levels in the circulation” and the “Ocular tolerability by slit lamp examination” value ([7]; mouse, topical 0.6% and 1% twice a day) was “well tolerated with no signs of irritation, inflammation, or other ocular toxicity”.

In the case of `NC(=O)Cc1cccc(C(=O)c2ccccc2)c1N` [nepafenac], the “Effect on retinal and choroidal neovascularization” value [12] is listed as “inhibits retinal and choroidal neovascularization”.

For pegaptanib, the “Severe vision loss over 1 year” value [13] is listed as “reduction in severe vision loss”.
